Experimental data from ChEMBL document CHEMBL4414601 (J Med Chem, 2019).
Converted amounts (≈) assume the structure as drawn. The source made the active and inactive calls. No cut-off for these calls is given here.

How the values were obtained:
Plasmodium falciparum [1] = assay: Antiplasmodial activity against Plasmodium falciparum 3D7A erythrocytic stage assessed as reduction in [3H]hypoxanthine incorporation preincubated for 24 hrs followed by [3H]hypoxanthine addition and measured after 24 hrs by microbeta scintillation counting method; format: functional, organism-based
How it was run: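 Nine threefold serial dilutions from 5 μM top concentration. Incubated 24 h at 37 °C under 5% CO2/5% O2/90% N2, then 0.2 μCi [3H]-hypoxanthine per well for another 24 h. Cells harvested on glass fibre filters and counted. Data normalized to compound-free parasitized RBCs; IC50 fitted.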

[2] = Lipophilicity, LogD of compound by reverse phase HPLC analysis
[3] = Aqueous solubility of compound; conditions: buffer
[4] = target: Voltage-gated inwardly rectifying potassium channel KCNH2 (Homo sapiens, UniProt Q12809); assay: Inhibition of human ERG expressed in CHO cells by Q-patch clamp assay
Voltage-gated inwardly rectifying potassium channel KCNH2, sequence (Q12809 whole entry): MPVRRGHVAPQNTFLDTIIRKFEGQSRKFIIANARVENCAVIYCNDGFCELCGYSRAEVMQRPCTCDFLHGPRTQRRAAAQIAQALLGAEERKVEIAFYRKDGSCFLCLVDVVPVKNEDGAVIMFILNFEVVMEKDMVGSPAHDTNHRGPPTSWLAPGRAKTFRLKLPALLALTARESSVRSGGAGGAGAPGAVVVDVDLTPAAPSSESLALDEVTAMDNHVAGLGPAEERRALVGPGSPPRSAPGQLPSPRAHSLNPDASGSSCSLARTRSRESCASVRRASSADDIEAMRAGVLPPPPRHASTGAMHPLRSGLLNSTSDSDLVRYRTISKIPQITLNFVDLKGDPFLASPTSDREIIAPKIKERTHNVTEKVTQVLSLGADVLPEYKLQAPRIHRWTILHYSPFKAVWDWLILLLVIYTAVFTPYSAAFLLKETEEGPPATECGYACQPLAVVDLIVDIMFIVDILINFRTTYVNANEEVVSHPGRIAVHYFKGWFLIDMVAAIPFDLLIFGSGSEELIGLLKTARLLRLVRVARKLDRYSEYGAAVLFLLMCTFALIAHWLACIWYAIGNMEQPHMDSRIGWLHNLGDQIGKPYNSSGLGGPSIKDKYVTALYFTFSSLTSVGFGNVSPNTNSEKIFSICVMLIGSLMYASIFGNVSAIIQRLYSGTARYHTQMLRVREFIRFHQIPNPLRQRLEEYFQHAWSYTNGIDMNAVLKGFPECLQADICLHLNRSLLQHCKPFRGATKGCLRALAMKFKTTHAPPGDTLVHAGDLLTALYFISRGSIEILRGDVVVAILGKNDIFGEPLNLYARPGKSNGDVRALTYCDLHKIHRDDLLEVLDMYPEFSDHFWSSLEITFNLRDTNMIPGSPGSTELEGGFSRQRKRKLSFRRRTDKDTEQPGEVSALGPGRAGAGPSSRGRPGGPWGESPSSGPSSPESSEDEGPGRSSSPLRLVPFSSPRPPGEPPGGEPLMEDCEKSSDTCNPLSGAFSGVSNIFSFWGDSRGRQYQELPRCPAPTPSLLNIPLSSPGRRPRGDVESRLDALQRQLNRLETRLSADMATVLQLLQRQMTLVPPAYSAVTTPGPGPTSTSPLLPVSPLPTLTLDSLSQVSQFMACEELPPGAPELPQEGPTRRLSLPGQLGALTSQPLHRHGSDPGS

L929 = assay: Cytotoxicity against mouse L929 cells assessed as reduction in viability by dual luciferase reporter gene assay; format: ADME, cell-based
[5] = Permeability of compound by PAMPA
[6] = Clearance in mouse liver microsomes at 0.5 uM measured up to 45 mins in presence of NADPH by HPLC-MS/MS analysis; format: ADME, Microsome
[7] = Clearance in rat liver microsomes at 0.5 uM measured up to 45 mins in presence of NADPH by HPLC-MS/MS analysis; format: ADME, Microsome
[8] = Clearance in human liver microsomes at 0.5 uM measured up to 45 mins in presence of NADPH by HPLC-MS/MS analysis; format: ADME, Microsome
Plasmodium falciparum [9] = assay: (§1) Antiplasmodial activity against Plasmodium falciparum 3D7A asexual erythrocytic stage assessed as reduction in [3H]hypoxanthine incorporation preincubated for 48 hrs followed by [3H]hypoxanthine addition and measured after 24 hrs by microbeta scintillation counting method; format: functional, organism-based
Plasmodium falciparum [10] = assay: as §1, with “3D7A harboring with PKG T618Q mutant” for “3D7A”; format: functional, organism-based
Plasmodium falciparum [11] = assay: as §1, with “3D7A harboring with PKG T618Q mutant” for “3D7A”, “72” for “48”; format: functional, organism-based
Plasmodium falciparum [12] = assay: Antiplasmodial activity against Plasmodium falciparum 3D7A erythrocytic stage assessed as reduction in [3H]hypoxanthine incorporation preincubated for 24 to 120 hrs followed by subculture in absence of compound and measured after 21 to 28 days by microbeta scintillation counting method; format: functional, organism-based
How it was run: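 P. falciparum 3D7A cultures were drug-exposed for 120 h, with samples taken every 24 h (24, 48, 72, 96 and 120 h). Viable parasites were quantified by limiting dilution, counting wells with growth after 21 and 28 days by [3H]-hypoxanthine incorporation.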

[13] = target: cGMP-dependent protein kinase (Plasmodium falciparum, UniProt W7JX98); assay: Inhibition of Plasmodium falciparum full length N-terminal His-tagged PKG expressed in Escherichia coli RosettaTM 2(DE3) pLysS cells using FAM-GRTGRRNSI-NH2 as substrate preincubated for 30 mins followed by ATP addition and measured after 30 mins by microfluidic mobility shift assay
cGMP-dependent protein kinase, sequence (W7JX98 whole entry): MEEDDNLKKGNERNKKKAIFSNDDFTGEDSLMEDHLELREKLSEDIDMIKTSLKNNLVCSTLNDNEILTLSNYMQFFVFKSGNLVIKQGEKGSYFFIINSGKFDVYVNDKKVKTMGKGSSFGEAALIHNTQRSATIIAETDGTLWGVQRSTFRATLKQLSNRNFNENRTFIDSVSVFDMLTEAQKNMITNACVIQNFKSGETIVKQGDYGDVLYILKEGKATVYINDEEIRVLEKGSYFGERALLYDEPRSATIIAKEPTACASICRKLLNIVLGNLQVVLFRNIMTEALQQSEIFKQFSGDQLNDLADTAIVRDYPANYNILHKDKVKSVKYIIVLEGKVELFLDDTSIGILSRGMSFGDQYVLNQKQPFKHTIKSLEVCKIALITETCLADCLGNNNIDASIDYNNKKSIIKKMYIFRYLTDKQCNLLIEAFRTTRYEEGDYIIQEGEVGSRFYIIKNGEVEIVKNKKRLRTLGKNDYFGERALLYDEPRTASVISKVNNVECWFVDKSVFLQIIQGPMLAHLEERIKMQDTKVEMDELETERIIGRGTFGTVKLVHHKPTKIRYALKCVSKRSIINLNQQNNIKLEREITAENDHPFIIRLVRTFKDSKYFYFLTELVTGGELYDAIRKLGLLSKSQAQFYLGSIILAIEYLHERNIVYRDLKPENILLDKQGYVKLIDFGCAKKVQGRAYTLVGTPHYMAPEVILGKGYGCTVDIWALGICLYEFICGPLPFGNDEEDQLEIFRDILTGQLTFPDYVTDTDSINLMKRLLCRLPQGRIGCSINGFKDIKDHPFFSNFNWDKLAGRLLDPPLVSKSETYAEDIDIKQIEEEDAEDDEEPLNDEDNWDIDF

Plasmodium falciparum [14] = assay: Antiplasmodial activity against […] of Plasmodium falciparum NF54 assessed as reduction in male gametocytes activation preincubated for 48 hrs followed by gametocytes activation and measured after 24 hrs by fluorescence based automated inverted microscopic analysis; format: functional, organism-based
How it was run: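 Gametocyte activation was triggered by reduced temperature and ookinete medium containing xanthurenic acid. Male exflagellation centres were detected from a 10-frame video, scoring pixel changes caused by flagellar movement shifting surrounding cells.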

Plasmodium falciparum [15] = assay: Antiplasmodial activity against […] of Plasmodium falciparum NF54 assessed as reduction in female gametocytes activation preincubated for 48 hrs followed by gametocytes activation and measured after 24 hrs by fluorescence based automated inverted microscopic analysis; format: functional, organism-based
How it was run: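 NF54 gametocytes were activated by lowered temperature plus ookinete medium with xanthurenic acid and anti-Pfs25-Cy3 antibody (1/2000 final dilution). Cultures were then kept at 26 °C for 24 h in the dark. Activated females were counted by Cy3 anti-Pfs25 fluorescence, with events gated on size, roundness and fluorescence intensity.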

[16] = target: T1, Calcium-dependent protein kinase 4 (Plasmodium falciparum (isolate 3D7), UniProt Q8IBS5); assay: Binding affinity to CDPK4 in Plasmodium falciparum 3D7 blood stage extract incubated for 1 hr by kinobeads based pull down assay; conditions: read-out: Kd(app)
T1 sequence (Q8IBS5 whole entry): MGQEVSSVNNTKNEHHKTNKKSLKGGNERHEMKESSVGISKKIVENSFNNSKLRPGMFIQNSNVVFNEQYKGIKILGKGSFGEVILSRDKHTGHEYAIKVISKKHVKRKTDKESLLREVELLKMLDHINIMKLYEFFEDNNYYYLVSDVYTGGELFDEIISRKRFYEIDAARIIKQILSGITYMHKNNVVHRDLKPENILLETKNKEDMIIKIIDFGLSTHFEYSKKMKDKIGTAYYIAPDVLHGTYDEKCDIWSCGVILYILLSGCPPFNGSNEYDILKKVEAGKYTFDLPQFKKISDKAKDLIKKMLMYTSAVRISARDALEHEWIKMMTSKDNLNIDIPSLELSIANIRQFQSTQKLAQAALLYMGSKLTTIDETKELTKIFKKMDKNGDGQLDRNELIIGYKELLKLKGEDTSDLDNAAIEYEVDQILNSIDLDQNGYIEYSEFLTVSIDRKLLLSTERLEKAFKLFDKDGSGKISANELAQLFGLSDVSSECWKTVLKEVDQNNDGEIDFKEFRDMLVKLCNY
How it was run: (§2)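 Chemoproteomic competition used kinobeads or Sepharose beads derivatized with ligand at 1 mM. Free compound was tested at six concentrations between 0.08 and 20 μM, in two independent experiments. Proteins were SP3-digested, TMT 10-plex labelled and measured by LC-MS/MS. IC50s came from competition curves, and apparent Kd was corrected for protein depletion by the beads.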

[17] = target: T1, Calcium-dependent protein kinase 4; assay: Binding affinity to CDPK4 in Plasmodium falciparum 3D7 blood stage extract incubated for 1 hr in presence of ATP-competitive kinase inhibitor by kinobeads based pull down assay; conditions: read-out: Kd(app); how it was run: as §2
[18] = target: T2, Calcium-dependent protein kinase 1 (Plasmodium falciparum, UniProt P62344); assay: Binding affinity to CDPK1 in Plasmodium falciparum 3D7 blood stage extract incubated for 1 hr by kinobeads based pull down assay; conditions: read-out: Kd(app); how it was run: as §2
T2 sequence (P62344 whole entry): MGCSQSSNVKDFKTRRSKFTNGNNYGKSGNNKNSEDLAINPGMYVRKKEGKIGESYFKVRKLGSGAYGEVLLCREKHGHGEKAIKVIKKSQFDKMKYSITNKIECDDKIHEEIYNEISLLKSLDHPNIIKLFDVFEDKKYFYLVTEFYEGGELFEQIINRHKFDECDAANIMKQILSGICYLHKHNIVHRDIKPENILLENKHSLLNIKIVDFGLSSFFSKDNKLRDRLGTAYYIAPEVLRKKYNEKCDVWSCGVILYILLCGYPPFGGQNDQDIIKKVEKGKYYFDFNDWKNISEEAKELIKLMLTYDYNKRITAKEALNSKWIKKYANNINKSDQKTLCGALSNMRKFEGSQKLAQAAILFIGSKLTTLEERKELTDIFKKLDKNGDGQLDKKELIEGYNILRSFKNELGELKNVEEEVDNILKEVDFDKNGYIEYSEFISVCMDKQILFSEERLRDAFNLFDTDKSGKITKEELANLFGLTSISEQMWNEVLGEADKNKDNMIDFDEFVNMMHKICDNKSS

[19] = target: T2, Calcium-dependent protein kinase 1; assay: Binding affinity to CDPK1 in Plasmodium falciparum 3D7 blood stage extract incubated for 1 hr in presence of ATP-competitive kinase inhibitor by kinobeads based pull down assay; conditions: read-out: Kd(app); how it was run: as §2
Casein kinase I = target: T3, Casein kinase I (Plasmodium falciparum (isolate 3D7), UniProt Q8IHZ9); assay: Binding affinity to CK1 in Plasmodium falciparum 3D7 blood stage extract incubated for 1 hr by kinobeads based pull down assay; conditions: read-out: Kd(app)
T3 sequence (Q8IHZ9 whole entry): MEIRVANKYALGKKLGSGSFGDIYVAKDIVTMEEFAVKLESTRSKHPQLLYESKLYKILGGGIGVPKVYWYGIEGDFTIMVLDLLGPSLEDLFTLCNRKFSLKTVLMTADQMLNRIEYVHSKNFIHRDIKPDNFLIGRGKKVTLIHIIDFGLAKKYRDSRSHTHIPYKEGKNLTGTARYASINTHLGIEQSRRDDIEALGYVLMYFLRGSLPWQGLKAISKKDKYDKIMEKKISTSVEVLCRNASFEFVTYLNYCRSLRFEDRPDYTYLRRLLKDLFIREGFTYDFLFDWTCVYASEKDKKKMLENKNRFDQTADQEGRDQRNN
How it was run: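 Chemoproteomic competition binding: Sepharose beads derivatized at 1 mM with the immobilized ligand (kinobeads prepared likewise). Free compound competed at six concentrations, 0.08–20 μM. Proteins were SP3-digested, TMT 10-plex labelled and quantified by LC-MS/MS on an Orbitrap. IC50 from the competition curve; apparent Kd corrected for protein depletion by the beads. Two independent experiments.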

[20] = Binding affinity to GSK3 in Plasmodium falciparum 3D7 blood stage extract incubated for 1 hr by kinobeads based pull down assay; conditions: read-out: Kd(app)
How it was run: (§3)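 The free compound competed over six concentrations from 0.08 to 20 μM. Proteins were digested by a modified SP3 protocol, labelled with TMT 10-plex and quantified by LC-MS/MS. Apparent Kd was derived from IC50 corrected for bead depletion. Two independent experiments were run.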

[21] = Binding affinity to GSK3 in Plasmodium falciparum 3D7 blood stage extract incubated for 1 hr in presence of ATP-competitive kinase inhibitor by kinobeads based pull down assay; conditions: read-out: Kd(app); how it was run: as §3
[22] = Binding affinity to SRPK2 in Plasmodium falciparum 3D7 blood stage extract incubated for 1 hr in presence of ATP-competitive kinase inhibitor by kinobeads based pull down assay; conditions: read-out: Kd(app); how it was run: as §3
[23] = system: Plasmodium falciparum 3D7

| Compound | EC50 (Plasmodium falciparum [1]) | chromatographic logD [2] | solubility [3] | IC50 [4] | EC50 (L929) | Papp [5] | CLH [6] | CLH [7] | CLH [8] | Activity (Plasmodium falciparum [12]) | EC50 (Plasmodium falciparum [14]) | EC50 (Plasmodium falciparum [15]) | further results |
| --- | --- | --- | --- | --- | --- | --- | --- | --- | --- | --- | --- | --- | --- |
| CN1CCC(c2nc(-c3ccc(F)c(NS(C)(=O)=O)c3)c(-c3ccnc(NCC4CC4)n3)s2)CC1 | 1020 nM | 3.2 | 311 µM (≈ 161 µg/mL) | 1340 nM | 17000 nM | 34 ×10⁻⁶ cm/s | 1.32 mL/min/g | 6.22 mL/min/g | 0.49 mL/min/g | inactive |  |  | EC50 (Plasmodium falciparum [9]): 1020 nM; EC50 (Plasmodium falciparum [10]): > 5000 nM; EC50 (Plasmodium falciparum [11]): 3900 nM |
| CN1CCN(c2ccc(Nc3nccc(-c4sc(C5CCNCC5)nc4-c4ccc(F)cc4)n3)cc2)CC1 | 700 nM | 2.79 | 41 µM (≈ 21.7 µg/mL) | 13200 nM | 3800 nM | 11 ×10⁻⁶ cm/s | 0.96 mL/min/g | 1.27 mL/min/g | 0.53 mL/min/g |  | 260 nM | 300 nM | IC50 [13]: 0.6 nM |
| Cc1cc(Nc2nccc(-c3sc(C4CCNCC4)nc3CN3CCCCC3)n2)ccn1 | 190 nM |  |  |  | 20000 nM | 1 ×10⁻⁶ cm/s |  |  |  | Active |  |  |  |
| Nc1nc(-c2ccc(F)cc2)c(-c2ccnc(Nc3ccc(N4CCNCC4)cc3)n2)s1 | 1750 nM | 2.42 | 24.5 µM (≈ 11 µg/mL) | 35500 nM | 1800 nM |  | 1.47 mL/min/g | 1.98 mL/min/g | 0.52 mL/min/g |  | 150 nM | 190 nM |  |
| Fc1ccc(-c2nc(C3CCNCC3)sc2-c2ccnc(NCCN3CCSCC3)n2)cc1 | 4030 nM | 2.84 | 491 µM (≈ 238 µg/mL) |  | 15100 nM | 31 ×10⁻⁶ cm/s |  |  |  |  |  |  | Kd [16]: 60 nM; Kd [17]: 60 nM; Kd [18]: 2100 nM; Kd [19]: 2100 nM; Kd (Casein kinase I): 1500 nM; Kd [20]: 5300 nM; Kd [21]: 5300 nM; Kd [22]: > 20000 nM; Kd(app) [23]: inactive |
| Cc1cc(Nc2nccc(-c3sc(C4CCNCC4)nc3C3CC3)n2)ccn1 | 270 nM | 1.99 | 342 µM (≈ 134 µg/mL) |  | 8900 nM | 18 ×10⁻⁶ cm/s | 0.87 mL/min/g | 1.18 mL/min/g | 0.4 mL/min/g | Active |  |  |  |
